Measured values published in ChEMBL document CHEMBL2177003, “Development of target protein-selective degradation inducer for protein knockdown” (Bioorg Med Chem, 2011).
The source made the active and inactive calls. The calls are words filed in the database; no cut-off is given here.

Experiments:
[1] = target: T1, Complex of retinoic acid binding (CRABPII) and inhibitor of apoptosis (cIAP1) proteins (Homo sapiens) (UniProt P29373+Q13490); assay: Binding affinity to Flag-tagged cIAP1/CRABP2 expressed in human HT1080 cells assessed as formation of ternary complex by GST-pull down assay; type: cell-based; conditions: HT-1080
[2] = target: T1, Complex of retinoic acid binding (CRABPII) and inhibitor of apoptosis (cIAP1) proteins (Homo sapiens); assay: Binding affinity to Flag-tagged cIAP1/CRABP2 expressed in human HT1080 cells assessed as induction in CRABP-2 degradation at 0.1 to 10 uM after 6 hrs by Western blot analysis; type: cell-based; conditions: HT-1080
Summary of the method: (§1)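 FLAG-tagged IAP-expressing HT1080 cells (1 × 10⁶), RPMI 1640 with 10% heat-inactivated FBS at 37 °C, 5% CO₂, treated for the stated period in medium with 10% FBS. SDS lysates equalized by BCA, resolved on 10–20% SDS–PAGE, PVDF, skim-milk block. Probed for CRABP-II, cIAP1, FLAG and β-actin with HRP secondaries, visualized by enhanced chemiluminescence.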

[3] = target: T1, Complex of retinoic acid binding (CRABPII) and inhibitor of apoptosis (cIAP1) proteins (Homo sapiens); assay: Binding affinity to Flag-tagged cIAP1/CRABP2 expressed in human HT1080 cells assessed as induction in cIAP1 degradation at 0.1 to 10 uM after 6 hrs by Western blot analysis; type: cell-based; conditions: HT-1080; summary of the method: as §1
HT-1080 [4] = assay: Induction of apoptosis in human HT1080 cells after 24 hrs by lactate dehydrogenase assay in presence of etoposide; type: functional, cell-based
Summary of the method: (§2)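 HT1080 cells seeded at 2 × 10⁴/well, grown 24 h at 37 °C, then exposed to compounds for 24 h with or without 30 μg/mL etoposide. LDH release measured with a non-radioactive cytotoxicity kit; lysis-buffer wells served as high control. Substrate 30 min at room temperature, stopped, A490 read. Means of triplicates.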

IMR-32 [5] = assay: Induction of apoptosis in human IMR32 cells assessed as activation of caspase 3/7 at 30 uM after 24 hrs by fluorescence assay; type: functional, cell-based
Summary of the method: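 IMR-32 cells seeded at 2 × 10⁴/well, grown 24 h, then exposed to compounds for 24 h. Caspase-3/7 homogeneous reagent added, 0.5 h at room temperature. Fluorescence read at ex 485/em 535 nm and expressed as fold change over control. Means of triplicates; ANOVA with Bonferroni-type multiple t test.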

IMR-32 [6] = assay: Inhibition of cell proliferation in human IMR32 cells at 1 to 30 uM after 72 hrs by Alamarblue assay; type: functional, cell-based
Summary of the method: (§3)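 Cells (IMR-32, HT1080 or MCF-7) seeded at 2 × 10⁴/well and grown 24 h at 37 °C. Compounds at various concentrations added for 0–72 h at 37 °C, 5% CO₂. AlamarBlue then added for 3 h at 37 °C. Fluorescence read at ex 540/em 590 nm and converted to percentage cell growth.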

HT-1080 [7] = assay: Induction of apoptosis in human HT1080 cells at 1 to 30 uM after 24 hrs by lactate dehydrogenase assay; type: functional, cell-based; summary of the method: as §2
HT-1080 [8] = assay: Induction of apoptosis in human HT1080 cells assessed as activation of caspase 3/7 at 30 uM after 24 hrs by fluorescence assay in presence of etoposide; type: functional, cell-based
Summary of the method: (§4)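 HT1080 cells seeded at 2 × 10⁴/well, grown 24 h, then compounds added for 24 h with or without 30 μg/mL etoposide. Caspase-3/7 homogeneous reagent added, 10 h at room temperature. Fluorescence read at ex 485/em 535 nm and expressed as fold change in caspase activity. Means of triplicates; ANOVA with Bonferroni-type multiple t test.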

HT-1080 [9] = assay: Induction of apoptosis in human HT1080 cells assessed as activation of caspase 3/7 at 30 uM after 24 hrs by fluorescence assay; type: functional, cell-based; summary of the method: as §4
[10] = target: Baculoviral IAP repeat-containing protein 2 (Homo sapiens) (UniProt Q13490); assay: Induction of auto-degradation of Flag-tagged cIAP1 expressed in HT1080 cells at 0.1 to 10 uM by Western blot analysis; type: cell-based; conditions: HT-1080; summary of the method: as §1
Sequence of Baculoviral IAP repeat-containing protein 2 (Homo sapiens) (Q13490 whole entry): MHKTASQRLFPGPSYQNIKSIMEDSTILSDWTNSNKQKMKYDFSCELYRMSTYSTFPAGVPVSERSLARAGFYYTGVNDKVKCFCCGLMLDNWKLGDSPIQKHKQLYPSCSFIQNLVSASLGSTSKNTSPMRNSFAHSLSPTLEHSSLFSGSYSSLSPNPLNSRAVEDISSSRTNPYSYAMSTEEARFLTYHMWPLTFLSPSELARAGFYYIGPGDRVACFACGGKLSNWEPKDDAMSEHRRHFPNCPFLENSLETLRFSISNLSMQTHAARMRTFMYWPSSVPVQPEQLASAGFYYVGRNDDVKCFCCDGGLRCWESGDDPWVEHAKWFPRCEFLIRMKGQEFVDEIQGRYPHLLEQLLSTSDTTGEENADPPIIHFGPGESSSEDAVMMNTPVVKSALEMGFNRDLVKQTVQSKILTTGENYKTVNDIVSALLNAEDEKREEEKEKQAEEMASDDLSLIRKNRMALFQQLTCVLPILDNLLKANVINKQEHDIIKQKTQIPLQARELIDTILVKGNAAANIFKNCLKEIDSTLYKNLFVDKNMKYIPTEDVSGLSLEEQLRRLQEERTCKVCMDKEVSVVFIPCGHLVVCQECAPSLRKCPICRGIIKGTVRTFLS

[11] = target: Baculoviral IAP repeat-containing protein 2 (Homo sapiens) (UniProt Q13490); assay: Inhibition of MeBS-induced degradation of Flag-tagged cIAP1 expressed in HT1080 cells at 100 to 1000 uM by Western blot analysis; type: cell-based; conditions: HT-1080
[12] = target: Baculoviral IAP repeat-containing protein 2 (Homo sapiens) (UniProt Q13490); assay: Induction of degradation of Flag-tagged cIAP1 expressed in HT1080 cells at […] by Western blot analysis in presence of MG132; type: cell-based; conditions: HT-1080
[13] = target: Baculoviral IAP repeat-containing protein 2 (Homo sapiens) (UniProt Q13490); assay: Induction of auto-degradation of Flag-tagged cIAP1 expressed in HT1080 cells at […] by Western blot analysis; type: cell-based; conditions: HT-1080
XIAP (Homo sapiens) = assay: Binding affinity to Flag-tagged XIAP expressed in HT1080 cells assessed as degradation of XIAP at 0.1 to 10 uM after 6 hrs by Western blot analysis; conditions: HT-1080
[14] = target: T1, Complex of retinoic acid binding (CRABPII) and inhibitor of apoptosis (cIAP1) proteins (Homo sapiens); assay: Binding affinity to Flag-tagged cIAP1/CRABP2 expressed in human HT1080 cells assessed as induction in CRABP-2 degradation after 12 hrs by Western blot analysis; type: cell-based; conditions: HT-1080; summary of the method: as §1
HT-1080 [15] = assay: Inhibition of cell proliferation in human HT1080 cells at 1 to 30 uM after 72 hrs by Alamar blue assay; type: functional, cell-based; summary of the method: as §3
MCF7 = assay: Inhibition of cell proliferation in human MCF7 cells at 1 to 30 uM after 72 hrs by Alamar blue assay; type: functional, cell-based; summary of the method: as §3
[16] = target: T1, Complex of retinoic acid binding (CRABPII) and inhibitor of apoptosis (cIAP1) proteins (Homo sapiens); assay: Binding affinity to Flag-tagged cIAP1/CRABP2 expressed in human HT1080 cells assessed as induction in CRABP-2 degradation after 48 hrs by Western blot analysis; type: cell-based; conditions: HT-1080; summary of the method: as §1
[17] = target: T1, Complex of retinoic acid binding (CRABPII) and inhibitor of apoptosis (cIAP1) proteins (Homo sapiens); assay: Binding affinity to Flag-tagged cIAP1/CRABP2 expressed in human HT1080 cells assessed as reduction in CRABP2 level at 0.1 uM to 1 uM after 6 hrs by Western blot analysis; type: cell-based; conditions: HT-1080; summary of the method: as §1
IMR-32 [18] = assay: Inhibition of cell proliferation in human IMR32 cells after 72 hrs by Alamarblue assay; type: functional, cell-based; summary of the method: as §3
[19] = target: T1, Complex of retinoic acid binding (CRABPII) and inhibitor of apoptosis (cIAP1) proteins (Homo sapiens); assay: Binding affinity to Flag-tagged cIAP1/CRABP2 expressed in human HT1080 cells assessed as induction in CRABP-2 degradation at 1 uM after 6 hrs by Western blot analysis; type: cell-based; conditions: HT-1080; summary of the method: as §1
[20] = target: T1, Complex of retinoic acid binding (CRABPII) and inhibitor of apoptosis (cIAP1) proteins (Homo sapiens); assay: Binding affinity to Flag-tagged cIAP1/CRABP2 expressed in human IMR32 cells assessed as reduction in MycN level at 1 to 10 uM after 48 hrs by Western blot analysis; type: cell-based; conditions: IMR-32
[21] = target: T1, Complex of retinoic acid binding (CRABPII) and inhibitor of apoptosis (cIAP1) proteins (Homo sapiens); assay: Binding affinity to Flag-tagged cIAP1/CRABP2 expressed in human HT1080 cells assessed as induction in cIAP1 degradation at 30 uM after 6 hrs by Western blot analysis; type: cell-based; conditions: HT-1080; summary of the method: as §1
HT-1080 [22] = assay: Induction of apoptosis in human HT1080 cells at 1 to 30 uM after 24 hrs by lactate dehydrogenase assay in presence of etoposide; type: functional, cell-based; summary of the method: as §2
[23] = target: T1, Complex of retinoic acid binding (CRABPII) and inhibitor of apoptosis (cIAP1) proteins (Homo sapiens); assay: Binding affinity to Flag-tagged cIAP1/CRABP2 expressed in human HT1080 cells assessed as induction in CRABP-2 degradation after 6 hrs by Western blot analysis; type: cell-based; conditions: HT-1080; summary of the method: as §1
[24] = target: T1, Complex of retinoic acid binding (CRABPII) and inhibitor of apoptosis (cIAP1) proteins (Homo sapiens); assay: Binding affinity to Flag-tagged cIAP1/CRABP2 expressed in human HT1080 cells assessed as induction in CRABP-2 degradation at 1 uM after 6 hrs by Western blot analysis in presence of MeBS; type: cell-based; conditions: HT-1080
[25] = target: T1, Complex of retinoic acid binding (CRABPII) and inhibitor of apoptosis (cIAP1) proteins (Homo sapiens); assay: Binding affinity to Flag-tagged cIAP1/CRABP2 expressed in human MCF7 cells assessed as reduction in CRABP2 level at 0.1 uM to 1 uM after 6 hrs by Western blot analysis; type: cell-based
[26] = target: T1, Complex of retinoic acid binding (CRABPII) and inhibitor of apoptosis (cIAP1) proteins (Homo sapiens); assay: Binding affinity to Flag-tagged cIAP1/CRABP2 expressed in human IMR32 cells assessed as reduction in CRABP-2 level at 1 to 10 uM after 24 hrs by Western blot analysis; conditions: IMR-32
[27] = target: T1, Complex of retinoic acid binding (CRABPII) and inhibitor of apoptosis (cIAP1) proteins (Homo sapiens); assay: Binding affinity to Flag-tagged cIAP1/CRABP2 expressed in human HT1080 cells assessed as induction in CRABP-2 degradation at 1 uM after 6 hrs by Western blot analysis in presence of proteasome inhibitor MG132; type: cell-based; conditions: HT-1080
Summary of the method: (§5)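 HT1080 cells expressing FLAG-tagged cIAP1 were pretreated with proteasome inhibitor (MG132 or lactacystin), then given 1 μM degrader for 6 h. CRABP-II read by Western blot: SDS lysates equalized by BCA, 10–20% SDS–PAGE, PVDF, ECL.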

[28] = target: T1, Complex of retinoic acid binding (CRABPII) and inhibitor of apoptosis (cIAP1) proteins (Homo sapiens); assay: Binding affinity to Flag-tagged cIAP1/CRABP2 expressed in human HT1080 cells assessed as induction in CRABP-2 degradation at 1 uM after 6 hrs by Western blot analysis in presence of proteasome inhibitor lactacystin; type: cell-based; conditions: HT-1080; summary of the method: as §5

Structure (SMILES) | Activity [1] | Activity [3] | Activity (HT-1080 [4]) | Activity (IMR-32 [5]) | inhibition (IMR-32 [6]) | Activity (HT-1080 [7]) | Activity (HT-1080 [8]) | Activity (HT-1080 [9]) | Activity [10] | also measured
CC1=C(/C=C/C(C)=C/C=C/C(C)=C/C(=O)O)C(C)(C)CC/C1=N\OCC(=O)NCCOCCOCCNC(=O)[C@H](CC(C)C)NC(=O)CCCc1ccccc1 | inactive | inactive | – | – | – | – | – | – | – | Activity [2]: inactive
COC(=O)[C@H](CC(C)C)NC(=O)[C@@H](O)[C@H](N)Cc1ccccc1 | – | – | Dose-dependent effect | inactive | inactive | inactive | Active | inactive | – | –
CNC(=O)[C@H](CC(C)C)NC(=O)CCCc1ccccc1 | – | – | – | – | – | – | – | – | inactive | –
CNC(=O)[C@H](CC(C)C)NC(=O)[C@@H](O)[C@H](N)Cc1ccccc1 | – | – | – | inactive | inactive | – | – | – | inactive | inhibition [11]: Active; Activity [12]: inactive; Activity [13]: inactive; Activity (XIAP (Homo sapiens)): inactive
CC1=C(/C=C/C(C)=C/C=C/C(C)=C/C(=O)O)C(C)(C)CC/C1=N\OCC(=O)NCCOCCOCCOC(=O)[C@H](CC(C)C)NC(=O)[C@@H](O)[C@H](N)Cc1ccccc1 | – | – | Dose-dependent effect | – | – | inactive | Active | inactive | – | Activity [14]: Active
CC1=C(/C=C/C(C)=C/C=C/C(C)=C/C(=O)O)C(C)(C)CC/C1=N\OCC(=O)NCCOCCOCCNC(=O)[C@H](CC(C)C)NC(=O)[C@@H](O)[C@H](N)Cc1ccccc1 | Active | inactive | – | Active | – | – | inactive | inactive | – | Activity (HT-1080 [15]): inactive; Activity (MCF7): inactive; Activity [16]: Active; Activity [17]: Active; inhibition (IMR-32 [18]): Dose-dependent effect; Activity [19]: Active; Activity [20]: Active; Activity [21]: inactive; Activity (HT-1080 [22]): inactive; Activity [23]: Dose-dependent effect; Activity [24]: inactive; Activity [25]: Active; Activity [26]: Active; Activity [27]: inactive; Activity [28]: inactive
